Source: PubChem BioAssay
This is a sample that favours compounds with a hit; in the whole collection about 2.7% have one here.
HIV Env fusion = inhibitors of HIV-1 Env-driven cell-cell fusion, primary screen, HeLa-JRFL effector, CEM21 target cells, luciferase | inhibition, % at 12.3 µM | 1.1% of 360,000 active | AID 651610, 2012;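 active = mean replicate inhibition score of at least 50 and every replicate individually at or above 50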
CFTR F508del cor = F508del CFTR correction, initial screen, CFBE line, single point; CFBE cells, YFP halide quenching; stimulated with forskolin plus potentiator P3; % fluorescence drop versus neutral controls; activity (quench increase), % at 7.58 µM; 0.36% of 350,000 active; AID 720511, 2013;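 active = mean added fluorescence quench of at least 8% versus neutral control, with both replicates also reaching 8%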;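 also: cells transiently co-express mutant CFTR-F508del with the halide-sensitive YFP; corrector assay measuring rescue of mutant channel to the surface after 24 h compound exposure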
S100A4 inh HTS = inhibitors of S100A4-myosin IIA peptide binding, primary screen, biochemical, fluorescence polarization, TAMRA-MyoIIA peptide | 0.14% of 360,000 active | Protein S100-A4 (Homo sapiens), P26447 | inhibition, % at 10.7 µM;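 active = mean inhibition of at least 70% across replicates, with every replicate also reaching that level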
Target sequence (P26447 whole entry, looked up): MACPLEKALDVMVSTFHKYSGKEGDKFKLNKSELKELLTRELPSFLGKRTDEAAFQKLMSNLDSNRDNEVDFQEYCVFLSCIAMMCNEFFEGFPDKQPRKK
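Material: S100A4 monomer protein / Buffer or medium: 50 mM HEPES pH 7.2, 10 mM CaCl2, 100 mM KCl / Times: 5 min incubation before reading / Benchmarks: neutral control DMSO, positive control TFP / Reagent: labelled myosin peptide probe, 5 nM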
FGF22 binding = binders of human FGF22 protein, primary screen, FGF22 synaptogenesis inhibitor project, biophysical, thermal shift, single point | Fibroblast growth factor 22 (Homo sapiens), Q9HCT0 | recombinant FGF22 thermal shift, SYPRO orange fluorescence; percent of sucrose octasulfate shift, DMSO zero | 1.5% of 340,000 active | activity (Tm shift, normalised), % at 9.99 µM;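 active = mean Tm shift, scaled 0 neutral to 100 positive control, at about 1.3% or above, every replicate too, limit read from the data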
Target sequence (Q9HCT0 whole entry, looked up): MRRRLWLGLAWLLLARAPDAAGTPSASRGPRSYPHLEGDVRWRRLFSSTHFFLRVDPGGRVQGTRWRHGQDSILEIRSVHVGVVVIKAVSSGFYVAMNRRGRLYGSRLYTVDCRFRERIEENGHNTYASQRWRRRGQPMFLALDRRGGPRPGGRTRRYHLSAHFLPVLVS
E-selectin induc = E-selectin induction in HUVECs, primary screen, imaging, HUVEC, immunofluorescence imaging, single point; P16581; normalized: neutral wells 0, TNF-alpha wells 100; activation, % at 7.58 µM; 0.37% of 260,000 active; AID 686992, 2013;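 active = mean E-selectin-positive cell signal at least 10% of the positive control, reached in at least 60% of replicates, without over 20% cell loss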
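assay system = HUVEC, human umbilical vein endothelial cells | input = 3,000 HUVEC seeded per well | medium = EGM-2 growth medium on 0.1% gelatin-coated wells | dosing = one compound dose added by pin transfer | signal = immunofluorescence imaging | read-out basis = % PE-positive cells | control set = TNF-alpha, DMSO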
Each line names hits and unclear results; the compound was inactive in the other large screens; [ ] = remark or other dose.

Cc1cc(NC(=O)CN2C(=O)NC3(CCCCCC3)C2=O)ccc1Br	CFTR F508del cor 31.8 (no result: HIV Env fusion)
COc1ccc(S(=O)(=O)N2CCCCCC2)cc1NC(=O)c1c2c(nc3ccccc13)CCN(Cc1ccccc1)C2	HIV Env fusion 64.9 (no result: CFTR F508del cor, S100A4 inh HTS, FGF22 binding)
O=c1[nH]c2cc([N+](=O)[O-])c([N+](=O)[O-])cc2[nH]c1=O	none (no result: E-selectin induc)
C[C@H](CO)N1C[C@H](C)[C@@H](CN(C)S(=O)(=O)c2cccs2)Oc2ccc(NS(=O)(=O)c3cccs3)cc2C1=O	none (no result: HIV Env fusion, E-selectin induc)
COCCNC(=S)N=Nc1c(O)[nH]c2c(C)cc(C)cc12	FGF22 binding 44
Cc1ccc(Cn2ncc3c(N4CCN(CCc5ccccc5)CC4)ncnc32)cc1	none
CCCn1c(C)cc(C(=O)CN2C(=O)c3ccccc3C2=O)c1C	none
Cc1ccccc1-c1nc(CS(=O)(=O)CC(=O)NCc2ccccc2)c(C)o1	CFTR F508del cor 8.8
C[C@H](NC(=O)C[C@H]1C[C@@H]2c3cc(NS(=O)(=O)c4ccc(F)cc4)ccc3O[C@@H]2[C@H](CO)O1)c1ccccc1	none
COc1ccc(CN(C)C[C@@H]2OCCCC[C@H](C)Oc3ccc(NC(=O)Nc4ccc(OC)cc4)cc3C(=O)N([C@H](C)CO)C[C@@H]2C)cc1	none (no result: E-selectin induc)
CCC(C)(C)c1ccc(OCCCC[n+]2cccc(C)c2)c(C(C)(C)CC)c1	HIV Env fusion 129.2 (no result: E-selectin induc)
Cc1ccccc1CN1[C@@H](Cc2ccccc2)COCCS1(=O)=O	none (no result: S100A4 inh HTS, FGF22 binding)
CN1C(=O)c2cc(NC(=O)c3ccc(F)cc3)ccc2OC[C@@H]2O[C@@H](CC(=O)N3CCOCC3)CC[C@@H]21	none
Cc1ccccc1CNc1ncnc2cc(Cl)ccc12	E-selectin induc 50.7
O=C(COc1ccc(S(=O)(=O)NC2CCCCC2)cc1)NC1CCCC1	FGF22 binding 43.4 (no result: E-selectin induc)
COc1ccc(S(=O)(=O)Nc2ccc(NC(C)=O)cc2)cc1OC	none (no result: CFTR F508del cor, S100A4 inh HTS, FGF22 binding, E-selectin induc)
CCN(CC)C(=O)c1sc(NC(=O)C(C)C)c(C#N)c1C	FGF22 binding 44 (no result: E-selectin induc)
C[C@@H]1CN([C@@H](C)CO)S(=O)(=O)c2ccc(-c3ccccc3)cc2O[C@@H]1CN(C)Cc1ccccn1	none
COCCNC(=O)C[C@H]1CC[C@H](NC(=O)NC2CCCCC2)[C@@H](CO)O1	none (no result: HIV Env fusion)
CCNC(=S)Nc1ccc(C)c(S(=O)(=O)Nc2ccccc2OC)c1	none (no result: E-selectin induc)
COc1ccc2oc(C(=O)N3CCN(C(=O)c4ccco4)CC3)c(C)c2c1	CFTR F508del cor 14 (no result: E-selectin induc)
Cc1csc(C)[n+]1CC(=O)c1ccccc1	none (no result: E-selectin induc)
COC(=O)CCS(=O)(=O)c1ccc(Cl)c(Cl)c1	none (no result: CFTR F508del cor, S100A4 inh HTS, FGF22 binding, E-selectin induc)
O=C(N/N=C/c1ccc([N+](=O)[O-])cc1)c1ccccc1OCc1ccccc1	none
Cc1ccc(OCC(=O)c2cc(C)n(-c3ccccc3)c2C)c([N+](=O)[O-])n1	HIV Env fusion 66.7 (no result: CFTR F508del cor, S100A4 inh HTS, FGF22 binding)
COc1ncnc(OC)c1S(=O)(=O)NCc1ccccc1	E-selectin induc 50 (no result: CFTR F508del cor)
C[C@@H]1CN([C@H](C)CO)C(=O)c2cc(/C=C/c3ccccc3)cnc2O[C@@H]1CN(C)C(=O)C1CCC1	none
COc1cc(CC(=O)OCn2nnc3ccccc3c2=O)cc(OC)c1OC	FGF22 binding 44 (no result: E-selectin induc)
Nc1ncnc2nc[nH]c12	none
COCCCNC(=O)c1ccc(Cn2c(=O)c3ccccc3n(Cc3ccc(C)cc3)c2=O)cc1	none (no result: CFTR F508del cor, S100A4 inh HTS, FGF22 binding, E-selectin induc)
O=P(OC1CCCCC1)(OC1CCCCC1)C(O)c1ccccc1 (configuration not stated)	HIV Env fusion 61 (no result: CFTR F508del cor, S100A4 inh HTS, FGF22 binding, E-selectin induc)
CO[C@@H]1CN(C)C(=O)c2ccc(NC(=O)Nc3cccc(Cl)c3)cc2OC[C@@H](C)NC[C@H]1C	none
COc1ccc(NC(=O)Nc2ccc3c(c2)C(=O)N([C@H](C)CO)C[C@@H](C)[C@@H](CN(C)Cc2ccccc2)OCCCC[C@H](C)O3)cc1	none
Cc1ccc(NC(=O)Cn2c(=O)n(Cc3ccco3)c(=O)c3ccccc32)c(C)c1	none (no result: CFTR F508del cor, S100A4 inh HTS, FGF22 binding, E-selectin induc)
C[C@@H]1CN([C@@H](C)CO)C(=O)c2cc(NS(C)(=O)=O)ccc2O[C@@H]1CN(C)Cc1ccccc1	none
O=C(c1ccc(Cl)c(Cl)c1)N1CCC(=O)N(C(COCc2ccccc2)Cc2ccccc2)CC1 (configuration not stated)	HIV Env fusion 86
COc1ccc(CN(C)Cc2c(O)ccc3cc(Br)ccc23)cc1OC	FGF22 binding 1.7 (no result: E-selectin induc)
Cc1ccc(S(=O)(=O)N(C)C[C@H]2OCCCC[C@H](C)Oc3ccc(NS(=O)(=O)c4ccccc4)cc3C(=O)N([C@H](C)CO)C[C@@H]2C)cc1	S100A4 inh HTS 97
COc1ccc2c3c(n(C)c2c1)[C@@H](CO)N(Cc1nccs1)CC31CN(C(=O)CN(C)C)C1	none (no result: HIV Env fusion)
COCCCN=C1NN=C(c2cc(C)n(Cc3ccccc3Cl)c2C)CS1	CFTR F508del cor 9.1, FGF22 binding 43
C[C@@H]1CN([C@@H](C)CO)C(=O)Cc2cc(NS(=O)(=O)c3ccccc3)ccc2O[C@H]1CN(C)S(=O)(=O)c1cn(C)cn1	none
CC(C)(C)Nc1nc2cc([N+](=O)[O-])ccc2o1	none
